{"source": "ChEMBL document CHEMBL1147105", "about": "“In vitro and in vivo activities of PD 0305970 and PD 0326448, new bacterial gyrase/topoisomerase inhibitors with potent antibacterial activities versus multidrug-resistant gram-positive and fastidious organism groups” (2007)", "key": {"Prevotella bivia": {"tested_on": "Prevotella bivia", "assay": "Antibacterial activity against Prevotella bivia", "type": "functional", "summary_of_the_method": "(§1)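 Anaerobic broth microdilution MIC following CLSI guidelines, in supplemented Brucella broth. Run in an anaerobe chamber under 5% CO2, 5% H2 and 90% N2 at 35°C, and read after 48 h. Reported as MIC range, MIC50 and MIC90.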"}, "Shigella dysenteriae": {"tested_on": "Shigella dysenteriae", "assay": "Antibacterial activity against Shigella dysenteriae", "type": "functional"}, "Fusobacterium nucleatum": {"tested_on": "Fusobacterium nucleatum", "assay": "Antibacterial activity against Fusobacterium nucleatum", "type": "functional", "summary_of_the_method": "as §1"}, "Clostridium perfringens": {"tested_on": "Clostridium perfringens", "assay": "Antibacterial activity against Clostridium perfringens", "type": "functional", "summary_of_the_method": "(§2)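 Broth microdilution MIC per CLSI guidelines, incubated at 35°C. Cation-adjusted Mueller-Hinton broth for nonfastidious organisms and staphylococci. Streptococci tested in the same broth with 3% lysed horse blood. Anaerobes tested in supplemented Brucella broth inside an anaerobe chamber (5% CO2, 5% H2, 90% N2), read after 48 h. Strains were mainly recent clinical isolates with confirmed identity.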"}, "Corynebacterium jeikeium": {"tested_on": "Corynebacterium jeikeium", "assay": "Antibacterial activity against Corynebacterium jeikeium", "type": "functional", "summary_of_the_method": "(§3)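 Broth microdilution MIC following CLSI guidelines, in cation-adjusted Mueller-Hinton broth containing 3% lysed horse blood, incubated at 35°C. Clinical isolates with identity confirmed. Reported as MIC range, MIC50 and MIC90.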"}, "Staphylococcus aureus": {"tested_on": "Staphylococcus aureus", "assay": "Antibacterial activity against oxacillin-resistant Staphylococcus aureus", "type": "functional", "summary_of_the_method": "as §2"}, "[1]": {"tested_on": "Staphylococcus epidermidis", "assay": "Antibacterial activity against oxacillin-resistant Staphylococcus epidermidis", "type": "functional", "summary_of_the_method": "as §2"}, "Klebsiella pneumoniae": {"tested_on": "Klebsiella pneumoniae", "assay": "Antibacterial activity against Klebsiella pneumoniae", "type": "functional", "summary_of_the_method": "(§4)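 Broth microdilution MIC following CLSI guidelines, in cation-adjusted Mueller-Hinton broth, incubated at 35°C. Recent clinical isolates and reference strains, with identity confirmed by automated and standard microbiological methods. Results reported as MIC range, MIC50 and MIC90.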"}, "Fusobacterium sp.": {"tested_on": "Fusobacterium sp.", "assay": "Antibacterial activity against Fusobacterium sp.", "type": "functional", "summary_of_the_method": "as §1"}, "Bacteroides fragilis": {"tested_on": "Bacteroides fragilis", "assay": "Antibacterial activity against Bacteroides fragilis", "type": "functional", "summary_of_the_method": "as §1"}, "Streptococcus pyogenes": {"tested_on": "Streptococcus pyogenes", "assay": "Antibacterial activity against Streptococcus pyogenes", "type": "functional", "summary_of_the_method": "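Broth microdilution MIC following CLSI guidelines, in cation-adjusted Mueller-Hinton broth with 3% lysed horse blood. Plates incubated at 35°C. Clinical isolates and reference strains, with identity confirmed by standard microbiological methods.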"}, "Enterobacter cloacae": {"tested_on": "Enterobacter cloacae", "assay": "Antibacterial activity against Enterobacter cloacae", "type": "functional", "summary_of_the_method": "as §4"}, "[2]": {"tested_on": "Staphylococcus saprophyticus", "assay": "Antibacterial activity against Staphylococcus saprophyticus", "type": "functional", "summary_of_the_method": "as §4"}, "Staphylococcus warneri": {"tested_on": "Staphylococcus warneri", "assay": "Antibacterial activity against Staphylococcus warneri", "type": "functional", "summary_of_the_method": "as §4"}, "[3]": {"tested_on": "Staphylococcus haemolyticus", "assay": "Antibacterial activity against Staphylococcus haemolyticus", "type": "functional", "summary_of_the_method": "as §3"}, "Moraxella catarrhalis": {"tested_on": "Moraxella catarrhalis", "assay": "Antibacterial activity against beta-lactamase negative Moraxella catarrhalis", "type": "functional"}, "Enterococcus faecalis": {"tested_on": "Enterococcus faecalis", "assay": "Antibacterial activity against beta-lactamase positive Enterococcus faecalis", "type": "functional", "summary_of_the_method": "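MIC by CLSI broth microdilution for nonfastidious organisms, in cation-adjusted Mueller-Hinton broth incubated at 35°C.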"}, "Proteus mirabilis": {"tested_on": "Proteus mirabilis", "assay": "Antibacterial activity against Proteus mirabilis", "type": "functional", "summary_of_the_method": "as §4"}, "Shigella sonnei": {"tested_on": "Shigella sonnei", "assay": "Antibacterial activity against Shigella sonnei", "type": "functional", "summary_of_the_method": "as §4"}, "Citrobacter koseri": {"tested_on": "Citrobacter koseri", "assay": "Antibacterial activity against Citrobacter diversus", "type": "functional", "summary_of_the_method": "as §4"}, "Burkholderia cepacia": {"tested_on": "Burkholderia cepacia", "assay": "Antibacterial activity against Burkholderia cepacia", "type": "functional", "summary_of_the_method": "as §4"}, "[4]": {"tested_on": "Peptostreptococcus anaerobius", "assay": "Antibacterial activity against Peptostreptococcus anaerobius", "type": "functional", "summary_of_the_method": "as §1"}, "Serratia marcescens": {"tested_on": "Serratia marcescens", "assay": "Antibacterial activity against Serratia marcescens", "type": "functional", "summary_of_the_method": "as §4"}, "Salmonella enteritidis": {"tested_on": "Salmonella enteritidis", "assay": "Antibacterial activity against Salmonella enterica serovar Enteritidis", "type": "functional, Salmonella enterica subsp. enterica serovar Enteritidis", "summary_of_the_method": "as §4"}, "Prevotella buccae": {"tested_on": "Prevotella buccae", "assay": "Antibacterial activity against Prevotella buccae", "type": "functional", "conditions": "Segatella buccae", "summary_of_the_method": "as §1"}}}
{"compound": "COc1c(N2CCNC(C)C2)c(F)cc2c(=O)c(C(=O)O)cn(C3CC3)c12", "note": "(stereo not given) [GATIFLOXACIN]", "values": [{"measurement": "MIC50", "setting": "Prevotella bivia", "value": 0.25, "unit": "µg/mL"}, {"measurement": "MIC90", "setting": "Prevotella bivia", "value": 0.5, "unit": "µg/mL"}, {"measurement": "MIC50", "setting": "Shigella dysenteriae", "value": 0.03, "unit": "µg/mL"}, {"measurement": "MIC90", "setting": "Shigella dysenteriae", "value": 0.06, "unit": "µg/mL"}, {"measurement": "MIC", "setting": "Fusobacterium nucleatum", "value": 0.015, "unit": "µg/mL"}, {"measurement": "MIC50", "setting": "Clostridium perfringens", "value": 0.5, "unit": "µg/mL"}, {"measurement": "MIC90", "setting": "Clostridium perfringens", "value": 0.5, "unit": "µg/mL"}, {"measurement": "MIC50", "setting": "Corynebacterium jeikeium", "value": 0.125, "unit": "µg/mL"}, {"measurement": "MIC90", "setting": "Corynebacterium jeikeium", "value": 0.5, "unit": "µg/mL"}, {"measurement": "MIC50", "setting": "Staphylococcus aureus", "value": 4, "unit": "µg/mL"}, {"measurement": "MIC90", "setting": "Staphylococcus aureus", "value": 8, "unit": "µg/mL"}, {"measurement": "MIC50", "setting": "[1]", "value": 2, "unit": "µg/mL"}, {"measurement": "MIC90", "setting": "[1]", "value": 32, "unit": "µg/mL"}, {"measurement": "MIC50", "setting": "Klebsiella pneumoniae", "value": 0.06, "unit": "µg/mL"}, {"measurement": "MIC90", "setting": "Klebsiella pneumoniae", "value": 0.5, "unit": "µg/mL"}, {"measurement": "MIC", "setting": "Fusobacterium sp.", "value": 0.015, "unit": "µg/mL"}, {"measurement": "MIC50", "setting": "Bacteroides fragilis", "value": 1, "unit": "µg/mL"}, {"measurement": "MIC90", "setting": "Bacteroides fragilis", "value": 8, "unit": "µg/mL"}, {"measurement": "MIC50", "setting": "Streptococcus pyogenes", "value": 0.25, "unit": "µg/mL"}, {"measurement": "MIC90", "setting": "Streptococcus pyogenes", "value": 0.5, "unit": "µg/mL"}, {"measurement": "MIC50", "setting": "Enterobacter cloacae", "value": 0.06, "unit": "µg/mL"}, {"measurement": "MIC90", "setting": "Enterobacter cloacae", "value": 1, "unit": "µg/mL"}, {"measurement": "MIC50", "setting": "[2]", "value": 0.25, "unit": "µg/mL"}, {"measurement": "MIC90", "setting": "[2]", "value": 0.25, "unit": "µg/mL"}, {"measurement": "MIC", "setting": "Staphylococcus warneri", "value": 0.125, "unit": "µg/mL"}, {"measurement": "MIC50", "setting": "[3]", "value": 0.125, "unit": "µg/mL"}, {"measurement": "MIC90", "setting": "[3]", "value": 4, "unit": "µg/mL"}, {"measurement": "MIC50", "setting": "Moraxella catarrhalis", "value": 0.06, "unit": "µg/mL"}, {"measurement": "MIC90", "setting": "Moraxella catarrhalis", "value": 0.06, "unit": "µg/mL"}, {"measurement": "MIC", "setting": "Enterococcus faecalis", "value": 0.25, "unit": "µg/mL"}, {"measurement": "MIC50", "setting": "Proteus mirabilis", "value": 0.25, "unit": "µg/mL"}, {"measurement": "MIC90", "setting": "Proteus mirabilis", "value": 4, "unit": "µg/mL"}, {"measurement": "MIC50", "setting": "Shigella sonnei", "value": 0.03, "unit": "µg/mL"}, {"measurement": "MIC90", "setting": "Shigella sonnei", "value": 0.06, "unit": "µg/mL"}, {"measurement": "MIC50", "setting": "Citrobacter koseri", "value": 0.03, "unit": "µg/mL"}, {"measurement": "MIC90", "setting": "Citrobacter koseri", "value": 0.06, "unit": "µg/mL"}, {"measurement": "MIC50", "setting": "Burkholderia cepacia", "value": 4, "unit": "µg/mL"}, {"measurement": "MIC90", "setting": "Burkholderia cepacia", "value": 16, "unit": "µg/mL"}, {"measurement": "MIC", "setting": "[4]", "value": 0.06, "unit": "µg/mL"}, {"measurement": "MIC50", "setting": "Serratia marcescens", "value": 0.25, "unit": "µg/mL"}, {"measurement": "MIC90", "setting": "Serratia marcescens", "value": 4, "unit": "µg/mL"}, {"measurement": "MIC50", "setting": "Salmonella enteritidis", "value": 0.03, "unit": "µg/mL"}, {"measurement": "MIC90", "setting": "Salmonella enteritidis", "value": 0.06, "unit": "µg/mL"}, {"measurement": "MIC50", "setting": "Prevotella buccae", "value": 0.25, "unit": "µg/mL"}, {"measurement": "MIC90", "setting": "Prevotella buccae", "value": 0.5, "unit": "µg/mL"}]}
